Like-named read-outs stand apart in the source and are kept apart here.
Columns and labels:
[1] = system: MCF-7 cells; assay: Late apoptosis study; type: cell-based, human; conditions: treated at EC50 of 72 h, 36 h incubation
In short: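 MCF-7 cells were seeded at 2 × 10^4 on chamber slides and held 24 h at 37 °C, then exposed to test compound for 36 h; untreated cells served as control. Cells were fixed in 4% paraformaldehyde/PBS (pH 7.4) for 25 min at 4 °C and permeabilised with 0.2% Triton X-100 for 5 min. DNA ends were labelled with rTdT/nucleotide mix at 37 °C in the dark. Diluted SSC was added, and nuclei were counterstained with PI (1 μg/mL, 15 min, RT). FITC signal was imaged by high-content microscopy.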

[2] = system: MCF-7 (human breast adenocarcinoma); assay: Cell viability in treated cell lines; type: cell-based; conditions: MCF7, 72 h
In short: (§1)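 Cells were kept in RPMI 1640 with 10% FCS and penicillin/streptomycin at 37 °C, 5% CO2. They were seeded at 6000 cells/well, held 24 h, then given test compound at 0, 15.62, 31.25, 62.5, 125, 250, 500 and 1000 […] for 72 h. MTT (5 mg/mL) was added for 4 h, formazan dissolved in DMSO, and A570 read. Treatment was done in triplicate. EC50 came from sigmoidal variable-slope nonlinear regression of % growth inhibition.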

[3] = system: HeLa (cervical cancer); assay: Cell viability in treated cell lines; type: cell-based; conditions: Homo sapiens, 72 h, read-out: EC50 HeLa
In short: as §1

[4] = target: T1, urease (Canavalia ensiformis, UniProt P07374); assay: Urease inhibitory assay; type: biochemical
In short: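 Urease in pH 8.2 buffer (0.01 M K2HPO4·3H2O, 1 mM EDTA, 0.01 M LiCl) with 100 mM urea, incubated 15 min at 30 °C with test compound added from a 1 mM solution. Ammonia detected by indophenol: alkali (0.5% NaOH, 0.1% active chloride NaOCl) plus phenol reagent (1% phenol, 0.005% nitroprusside). A630 read after 50 min as change per min; triplicate; acetohydroxamic acid standard; % inhibition.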

[5] = target: T1, urease; assay: Kinetic study of urease inhibition; type: biochemical
[6] = system: MCF-7 cells; assay: Early apoptosis study; type: cell-based, human; conditions: treated at EC50 of 72 h for 6 and 9 h
In short: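 MCF-7 cells were seeded at 10,000 cells/well and held 24 h at 37 °C. The medium was replaced with test compound, alongside a positive control and an untreated control, for 6 and 9 h. Cells were stained with Annexin V-FITC (green) and PI (red) in binding buffer for 10 min at 37 °C. They were imaged by widefield high-content imaging to score early versus late apoptosis and necrosis.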

T1 sequence (P07374 whole entry, looked up): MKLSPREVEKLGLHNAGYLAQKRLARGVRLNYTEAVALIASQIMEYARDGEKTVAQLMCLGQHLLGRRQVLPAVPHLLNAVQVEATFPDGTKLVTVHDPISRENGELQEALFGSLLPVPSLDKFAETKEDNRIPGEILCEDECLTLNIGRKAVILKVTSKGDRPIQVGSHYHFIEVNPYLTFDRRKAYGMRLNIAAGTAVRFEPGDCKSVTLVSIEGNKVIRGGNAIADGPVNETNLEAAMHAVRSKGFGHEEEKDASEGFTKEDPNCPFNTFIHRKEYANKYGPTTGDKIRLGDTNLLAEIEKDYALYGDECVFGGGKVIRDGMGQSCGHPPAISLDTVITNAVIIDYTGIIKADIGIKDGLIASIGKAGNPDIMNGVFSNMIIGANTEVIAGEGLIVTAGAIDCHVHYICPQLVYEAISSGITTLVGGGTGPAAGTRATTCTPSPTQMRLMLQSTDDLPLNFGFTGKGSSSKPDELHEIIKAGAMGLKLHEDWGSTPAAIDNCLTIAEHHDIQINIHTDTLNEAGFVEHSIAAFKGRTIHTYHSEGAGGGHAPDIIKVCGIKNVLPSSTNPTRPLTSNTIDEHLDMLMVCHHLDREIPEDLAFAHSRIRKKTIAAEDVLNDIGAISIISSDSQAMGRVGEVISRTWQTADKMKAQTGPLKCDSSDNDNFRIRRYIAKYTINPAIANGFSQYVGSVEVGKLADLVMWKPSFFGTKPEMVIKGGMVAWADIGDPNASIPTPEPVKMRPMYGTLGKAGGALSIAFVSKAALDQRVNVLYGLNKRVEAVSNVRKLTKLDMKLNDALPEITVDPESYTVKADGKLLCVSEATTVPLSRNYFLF

Row | EC50 [3] [µM] | IC50 [4] [µM] | EC50 ([2]; read-out: EC50 MCF-7) [µM] | Structure (SMILES) | also measured
1 |  |  |  | CCCCCOC(=O)Nc1nc(=O)n([C@@H]2O[C@H](C)[C@@H](O)[C@H]2O)cc1F [CP, capecitabine, reference compound] | DNA fragmentation (TUNEL, green stain of nuclei) [1]: green-stained nuclei were observed; EC50 ([2]; read-out: EC50 on MCF-7): 980 µM
2 | > 500 | 12.6 ± 0.43 | > 500 | Oc1ccccc1C1=NN(c2ccccc2)C(c2ccc(Br)cc2)C1 (stereo not shown) [Compound 2c, 1-Phenyl-3(2-hydroxy-phenyl)-5-(4-bromo-phenyl)-2-pyrazoline] | 
3 | > 500 | 13.3 ± 0.25 | > 500 | COc1cc(C2CC(c3ccccc3O)=NN2c2ccccc2)cc(OC)c1OC (stereo not shown) [Compound 2d, 1-Phenyl-3(2-hydroxy-phenyl)-5-(3,4,5-trimethoxyphenyl)-2-pyrazoline] | 
4 | > 500 | 15.4 ± 0.38 | > 500 | COc1ccc(C2CC(c3ccccc3O)=NN2c2ccccc2)cc1 (stereo not shown) [Compound 2e, 1-Phenyl-3(2-hydroxy-phenyl)-5-(4-methoxyphenyl)-2-pyrazoline] | 
5 | > 500 | 9.13 ± 0.25 | > 500 | COc1ccc(C2CC(c3ccccc3O)=NN2c2ccccc2)cc1OC (stereo not shown) [Compound 2g, 1-Phenyl-3(2-hydroxy-phenyl)-5-(3,4-dimethoxyphenyl)-2-pyrazoline] | Ki [5]: 19.1 µM; mode of inhibition ([5]; urease): competitive inhibition; Vmax ([5]; urease, at a 20 μM inhibitor concentration): 5.76 µM/min
6 | > 500 | 11.3 ± 0.51 | > 500 | O=C(O)c1ccc(C2CC(c3ccccc3O)=NN2c2ccccc2)cc1 (stereo not shown) [Compound 2h, 1-Phenyl-3(2-hydroxy-phenyl)-5-(4-carboxyphenyl)-2-pyrazoline] | 
7 | > 500 | 13.7 ± 0.47 | > 500 | CC(=O)Nc1ccc(C2CC(c3ccccc3O)=NN2c2ccccc2)cc1 (stereo not shown) [Compound 2j, 1-Phenyl-3(2-hydroxy-phenyl)-5-(4-acetamidophenyl)-2-pyrazoline] | 
8 | > 500 | 12.2 ± 0.38 | > 500 | Cc1ccc(C2CC(c3ccccc3O)=NN2c2ccccc2)c(C)c1 (stereo not shown) [Compound 2p, 1-Phenyl-3(2-hydroxy-phenyl)-5(2,4-dimethyl-phenyl)-2-pyrazoline] | 

Row | Structure (SMILES) | EC50 [3] [µM] | IC50 [4] [µM] | EC50 ([2]; read-out: EC50 MCF-7) [µM] | also measured
9 | Oc1ccccc1C1=NN(c2ccccc2)C(c2ccccc2)C1 (stereo not shown) [Compound 2l, 1-Phenyl-3(2-hydroxy-phenyl)-5-phenyl-2-pyrazoline] | 510 |  | 120 ± 0.1 | DNA fragmentation (TUNEL, green stain of nuclei) [1]: morphologically detectable (green); urease IC50 ± SEM ([4]; pH 8.2, 30 °C, 100 mM urea): NA* ^a; mode of MCF-7 cell death (Annexin V-FITC/PI staining) [6]: induce early apoptosis
